# An excerpt weighted towards active compounds, which were near 3.8% of everything screened.
# ANO1 block: mouse TMEM16A channel inhibition, primary screen. HEK293 TMEM16A/YFP iodide influx fluorescence, ionomycin. normalized B-score (activity score, 25-100; higher = stronger inhibition) at 10 µM. 310,000 compounds, 1.2% hits;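 active = ratio plate-corrected score three or more library SD toward inhibition, starting fluorescence score within five deviations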;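 also: score derived from kinetic fluorescence span divided by baseline fluorescence per well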
# Beta cell apopt: blocks beta cell apoptosis; INS-1E cytokine-induced death, ATP luminescence, 48 h; percent of positive-control rescue, neutral wells zero; protection from apoptosis, % (concentration not given with the values); 300,000 compounds, 0.8% hits; AID 435005;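 active = Every replicate reaches about 75%, or at least half do and their mean reaches it too, limit read from the data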;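 also: 0% = cytokine-treated negative control wells and 100% = positive control rescue; higher means more ATP so stronger rescue from cytokine killing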
# MC4R barr agon: human MC4R agonism via beta-arrestin; P32245; U2OS MC4R beta-arrestin complementation, luminescence; percent of melanotan II response, DMSO zero; activation, % at 8.9 µM; 360,000 compounds, 0.98% hits; AID 540308;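 active = activation above a per-plate cutoff, the mean activation of sample wells on that plate plus 3 SD, cut at about 8% in these data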
# Target sequence (P32245 whole entry, looked up): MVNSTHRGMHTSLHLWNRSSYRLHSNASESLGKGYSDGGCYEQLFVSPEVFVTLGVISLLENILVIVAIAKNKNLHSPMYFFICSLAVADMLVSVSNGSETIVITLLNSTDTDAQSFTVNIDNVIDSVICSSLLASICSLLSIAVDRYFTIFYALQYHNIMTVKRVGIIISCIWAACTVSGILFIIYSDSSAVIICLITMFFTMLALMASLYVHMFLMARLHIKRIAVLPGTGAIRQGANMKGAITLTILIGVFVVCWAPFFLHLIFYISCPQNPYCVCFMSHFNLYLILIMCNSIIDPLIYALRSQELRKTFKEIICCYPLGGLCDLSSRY
# MC4R antagonist: antagonists of human melanocortin 4 receptor (MC4R). 360,000 compounds, 0.48% hits. AID 540295. inhibition, % at 6.5 µM. MC4R-expressing cells, MTII-stimulated cAMP, LANCE TR-FRET. P32245;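 active = inhibition above its plate's cutoff, the mean of tested wells on that plate plus 3 SD, cut at about 29% in these data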;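 also: 0% = Melanotan II alone and 100% = Melanotan II plus saturating MCL0020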
#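 Assay system: U2OS-MC4R stable cell line; Also added: Melanotan II; Technique: Eu-cAMP/anti-cAMP TR-FRET, emission 671 nm; Times: 30-min compound, 1-h challenge, 1-h detection, room temperature.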
# ANO1 activ: mouse TMEM16A channel activation, primary screen. Q8BHY3. B-score at 10 µM. AID 623877. HEK293 TMEM16A/YFP-H148Q/I152L, iodide quench fluorescence; active compounds read low. 340,000 compounds, 0.3% hits;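 active = fluorescence-ratio B-score plate-corrected deviation score at least 3 library SD below zero, with starting fluorescence score within 5 deviations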;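 also: channel opened by trigger with iodide after compound preincubation; score built on the fluorescence ratio of max minus min over baseline; more negative score means more quench and so TMEM16A activation or potentiation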
# CSC inhib: cancer stem cell inhibition | cancer stem cell-like cells viability, luminescence | AID 2717 | 300,000 compounds, 1.1% hits | inhibition, % at 7.5 µM; in the data active = inhibition above about 75%; tested in HMLE shEcad cells
# TMEM16A reconf: reconfirmed blocker of mouse TMEM16A calcium-activated chloride channel. shares compounds with ANO1 block. HEK293 TMEM16A/YFP-H148Q, iodide quench fluorescence; ionomycin added to raise cell calcium. inhibition, % at 10 µM. 2,300 compounds, 39% hits. AID 652189;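 active = mean duplicate percent inhibition, scaled so buffer wells are 0 and the reference blocker 100, over three buffer SD above buffer mean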
# TMEM16A Ca cntr: alters calcium mobilization in TMEM16A HEK293 cells, counter-screen. shares compounds with ANO1 block. TMEM16A/YFP HEK293, Fluo4 calcium mobilization. calcium response (% of ionomycin), % at 10 µM. 2,300 compounds, 2% hits. AID 652231;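 active = duplicate-averaged calcium signal over 20% of the ionomycin maximum, relative to buffer baseline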;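 also: each well's signal is peak minus trough fluorescence divided by its pre-addition baseline; 0% = buffer wells and 100% = ionomycin wells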
# Parental YFP cnt: counter-screen for TMEM16A inhibitors: effect in parental YFP-HEK293 cells | shares compounds with ANO1 block | iodide YFP quench, ionomycin | YFP ratio F(max-min)/F0 at 10 µM | 2,300 tested, under 10 active;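 active = yellow fluorescent protein signal ratio exceeding the buffer control mean by over 5 SD of those controls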;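 also: ratio is mean of duplicate wells from kinetic YFP trace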
# ClC-1 inh: selectivity of TMEM16A inhibitors: inhibition of rat ClC-1 chloride channel | shares compounds with ANO1 block | CHO ClC-1-YFP, iodide influx fluorescence quench; iodide control reads 0, buffer control 100 | ratio percent, % at 10 µM | 2,300 tested, under 10 active | AID 652236;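 active = duplicate-mean ratio percent above the mean of iodide-only control wells, which defines zero, plus 5 of their SD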;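 also: higher percent means stronger block of ClC-1 iodide influx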
# Numbers without * were called inactive; i = inactive; x = no result shown.
SMILES,ANO1 block,Beta cell apopt,MC4R barr agon,MC4R antagonist,ANO1 activ,CSC inhib,TMEM16A reconf,TMEM16A Ca cntr,Parental YFP cnt,ClC-1 inh
Cc1oc(-c2ccc(Cl)cc2)nc1CN1CCCC(C(=O)NC2CC2)C1 (centres undefined),i,-2,-2,2,i,-16,x,x,x,x
C/C(=N/NC(=O)c1ccccn1)c1ccncc1,i,0,3,20,i,14,x,x,x,x
COC(=O)CCC(C)C1CCC2C3C(OC(C)=O)CC4CC(O)CCC4(C)C3CC(O)C12C (centres undefined),x,x,0,12,x,x,x,x,x,x
O=C(c1cccc(C(F)(F)F)c1)N1CCC(O)(CS(=O)(=O)Cc2ccccc2)CC1,100*,x,0,7,i,0,i,i,-1.1,-3
COc1ccc(Cc2nc(C(=O)Nc3ccc(F)cc3)cs2)cc1,100*,-5,-2,1,i,-7,26%*,i,-0.71,-8
CCOC(=O)C1(CCOc2ccccc2)CCN(Cc2ccc(O)c(OCC)c2)CC1,i,11,3,-3,i,17,x,x,x,x
CCOc1ccc(-c2nnn(CC(=O)c3ccc4c(c3)OCCO4)n2)cc1OCC,25*,-4,-2,-2,i,-4,18%*,i,-1,-10
CCNc1c([N+](=O)[O-])ncn1C,i,-2,0,-6,i,-12,x,x,x,x
COCCN=C1N[C@@H](c2cccc(C(F)(F)F)c2)C(C(=O)OC)=C(C)N1Cc1ccccc1,i,5,-1,-4,i,4,x,x,x,x
CC1(C)C(C=C(Cl)Cl)C1C(=O)N/N=C/c1ccccc1F (centres undefined),25*,9,4,-7,i,16,i,i,-1.1,-13
CCC(C(=O)OCC(=O)N1C(C)CCCC1C)c1ccccc1 (centres undefined),i,-5,-1,2,i,-2,x,x,x,x
CC(=O)NS(=O)(=O)c1ccc(NC(=O)c2ccccc2F)cc1,25*,0,-2,18,i,-1,i,i,-0.85,-3
Cc1ccnc(NC(=O)C2CC(=O)N(c3ccc4c(c3)OCCO4)C2)c1 (centres undefined),i,-19,-1,-2,i,x,x,x,x,x
COc1ccccc1C(=O)NCCCN1CCCC1=O,25*,-6,-2,8,i,-11,i,i,-1.1,-16
COC(=O)[C@@]1(Cc2ccccc2)[C@H]2C(=O)N(Cc3ccccc3)C(=O)[C@H]2[C@H]2CN=C(SC)N21,x,x,0,13,x,x,x,x,x,x
COc1ccc(C2=NOC(C(=O)NCC(C)C)C2)cc1 (centres undefined),100*,-5,-2,-5,i,-2,i,i,-0.97,-10
Cc1c(C(=O)Nc2ccc(Oc3ccccc3)cc2)sc2nc3n(c(=O)c12)CCC3,100*,29,0,8,i,x,i,i,-1.2,-18
COc1ccccc1NS(=O)(=O)c1ccc(C(=O)NCC(c2cccs2)N2CCOCC2)cc1 (centres undefined),x,-6,-1,5,i,4,x,x,x,x
CCCCN1CCC(COC(=O)c2cc(Cl)c(N)c3c2OCCO3)CC1,i,0,-2,5,i,10,x,x,x,x
Cc1cc(C)cc(NC(=O)Nc2ccc3c(c2)N(C)C(=O)CS3)c1,i,x,3,24,i,19,x,x,x,x
C=C1CCN(C(CC(C)C)C(=O)OC)S(=O)(=O)c2ccccc21 (centres undefined),25*,-7,0,4,i,5,i,i,-1.2,-4
CCCCSc1nnc2c(n1)[nH]c1ccccc12,25*,6,-2,7,i,0,i,i,-1.2,-10
CC(=O)c1ccccc1OCc1ccc(S(=O)(=O)Cc2ccccc2)cc1,25*,x,2,-4,i,x,34%*,i,-0.62,-14
O=C(O)CCCN1C(=O)/C(=C\c2ccc(-c3nc4ccccc4s3)o2)SC1=S,25*,-12,-3,5,i,5,24%*,i,-1.1,-10
N#CC(c1ccccc1)c1ccc2c(C(F)(F)F)cc(C(F)(F)F)nc2n1 (centres undefined),100*,93*,-3,-1,i,-6,42%*,i,-0.84,16
SMILES,ANO1 block,Beta cell apopt,MC4R barr agon,MC4R antagonist,ANO1 activ,CSC inhib,TMEM16A reconf,TMEM16A Ca cntr,Parental YFP cnt,ClC-1 inh
COc1ccc(CCC(=O)N2CCCc3ccccc32)cc1,i,-2,1,7,i,-12,x,x,x,x
CCSc1nnc(-c2cc(Br)ccc2N=Cc2c(C)[nH]n(-c3ccccc3)c2=O)c(=O)[nH]1,100*,6,-1,17,i,-1,21%*,20%*,-0.97,-22
CC(C)c1ccc(OCC(=O)Nc2ccncc2)cc1,25*,-3,-1,4,i,11,i,i,-0.97,-12
Cn1cccc1C(=O)NNC(=O)COc1ccccc1Cl,x,0,-3,-2,i,x,x,x,x,x
O=C(Nc1ccc(Cl)cc1-c1nc2ccccc2s1)c1ccco1,i,-4,-1,2,i,3,i,i,-0.93,6
O=C(O)c1ccc2c(c1)S(=O)(=O)c1cc(N3CCN(c4ncccn4)CC3)ccc1C2=O,x,x,0,5,x,x,x,x,x,x
CCOc1cc2[nH]c(=S)n(Cc3ccc(C(=O)NCC(OC)OC)cc3)c(=O)c2cc1OCC,100*,8,-2,10,i,8,i,i,-1.1,-6
CC(C)Cn1c(N)c(C(=O)COC(=O)CCc2nc3ccccc3s2)c(=O)n(C)c1=O,100*,-4,-1,8,i,-6,21%*,i,-0.8,-18
COc1ccc(-c2noc(CN(C(=O)c3cccs3)C(C)C)n2)cc1,100*,1,1,9,i,-6,i,i,-0.96,1
Cc1ccsc1C(=O)N1CCCC(C)(C(=O)NS(=O)(=O)C2CC2)C1 (centres undefined),x,x,-1,4,x,x,x,x,x,x
COc1ccc(CCNC(=O)N2c3ccccc3Sc3ccccc32)cc1,100*,7,-2,11,i,24,53%*,i,-0.87,-14
CCOc1ccc(CN(C)C(=O)CNC(=O)c2ccccc2)cc1,i,2,0,1,i,-7,x,x,x,x

# Assay outcomes (PubChem)
